Source: PubChem BioAssay (The Scripps Research Institute Molecular Screening Center)
SF1 activator: activators of human nuclear receptor SF-1; activation, % at 10 µM; CHO-K1 Gal4-SF-1 LBD luciferase reporter; % increase over DMSO SF-1-specific signal; 65,000 compounds, 1.9% hits; AID 522;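 active = activation above the mean activation of all tested compounds plus 3 SD, cut at about 50% in these data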
Target sequence (Q13285 whole entry, looked up, the tested form may be a part): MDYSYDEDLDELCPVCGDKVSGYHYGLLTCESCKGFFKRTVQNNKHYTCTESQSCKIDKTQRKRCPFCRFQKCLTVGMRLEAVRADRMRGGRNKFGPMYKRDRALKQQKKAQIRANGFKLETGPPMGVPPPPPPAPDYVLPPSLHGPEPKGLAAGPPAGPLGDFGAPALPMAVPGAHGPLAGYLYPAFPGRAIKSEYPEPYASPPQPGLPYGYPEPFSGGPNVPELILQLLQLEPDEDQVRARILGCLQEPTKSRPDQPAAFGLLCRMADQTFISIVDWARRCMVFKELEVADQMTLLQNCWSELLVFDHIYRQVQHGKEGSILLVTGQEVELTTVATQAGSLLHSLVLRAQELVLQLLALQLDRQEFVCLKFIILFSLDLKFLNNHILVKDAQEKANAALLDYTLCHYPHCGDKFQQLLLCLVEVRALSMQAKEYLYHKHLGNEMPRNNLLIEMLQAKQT
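Assay system: CHO-K1 cells co-transfected with Gal4 DBD–human SF-1 LBD, 5xGal4 luciferase reporter; doses: 10 µM only; incubation: 20 h compound exposure at 37 °C after 1 h cell settling; signal: luciferase light emission; evaluation: percent activation versus DMSO; repeats: one test per compound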
Jurkat tox 60K: reduces viability or proliferation of Jurkat cells. Jurkat E6.1 viability, ATP luminescence, 48 h. 56,000 compounds, 1.2% hits. inhibition, % at 4 µM;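 active = inhibition above the mean inhibition of all tested compounds plus 3 SD, cut at about 28% in these data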
HEK293 NFkB inh: lowers PMA/ionomycin-induced NF-kB signal in HEK293 cells; 62,000 compounds, 0.21% hits; inhibition, % at 3 µM; AID 465; HEK-293 NF-kB luciferase reporter, luminescence;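 active = inhibition above the mean of all tested compounds plus 3 SD, cut at about 40% in these data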;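 note: 0% = stimulated DMSO wells and 100% = 10 µM reference inhibitor 5653914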
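Reagent: PMA plus ionomycin mix as NF-kB-activating stimulus. Assay system: NF-kB luciferase reporter HEK-293 cells. Technique: luminescence from luciferase substrate reagent. Incubation: 1 h compound pre-incubation, 16 h PMA/ionomycin at 37 °C. Benchmarks: DMSO only as uninhibited control, 10 µM reference inhibitor as full inhibition. Repeats: tested once.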
RORA act: activates the human nuclear receptor RORA; P35398; CHO-K1 Gal4-RORA LBD luciferase reporter, luminescence; percent increase over mock-subtracted basal signal; activation, % at 10 µM; 65,000 compounds, 1.5% hits; AID 560;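 active = activation above the mean of all tested compounds plus 3 SD, cut at about 49% in these data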;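 note: 0% = DMSO-treated RORA cells and 100% = added signal equal to DMSO minus mock-transfected cells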
Active calls of the source: *; nt = not tested or not shown. Only some compounds are listed: those with a hit (about 3.9% of all), similar ones and a draw of the others.

SMILES	SF1 activator	Jurkat tox 60K	HEK293 NFkB inh	RORA act
Cc1cccc2nc(=S)n(C(=O)c3ccco3)n12	42	2	-54	56*
Cc1sc2ncnc(Sc3nnnn3-c3ccccc3)c2c1C	-29	1	26	-34
c1ccc(C(Cc2nc(-c3ccncc3)no2)c2ccccc2)cc1	-30	58*	22	-38
CCOC(=O)C(C)Sc1nc(-c2ccc(OC)cc2)nc2c1c(=O)n(C)c(=O)n2C (stereo unspecified)	0	-6	12	-4
Cc1ccc(C(=O)CCNc2ccc(F)c(Cl)c2)o1	2	83*	1	-1
Cc1c(C(=O)NCC2CCCO2)oc2ccc(S(=O)(=O)N3CCCC3)cc12 (stereo unspecified)	21	nt	17	5
OC1(c2cccc(C(F)(F)F)c2)CCN(c2ccc(-c3ccccc3)nn2)CC1	38	nt	-27	66*
COCc1cc(CN2CCCC2)c(O)c2ncccc12	-50	43*	6	-44
Cc1cc(C)n(-c2ccc(C(=O)NC3=NCCS3)cc2)n1	33	-4	-9	51*
CCOn1c(=O)c(-c2cc3ccccc3o2)[n+]([O-])c2ccccc21	97*	0	-21	60*
Nc1nnc(-c2ccncc2)s1	3	8	17	-1
Nc1nc(CSc2nc3ccccc3[nH]2)cs1	10	-4	-18	29
COc1ccc(NC(=O)c2ccc3c(c2)OCO3)cc1Cl	53*	-6	-56	-1
O=C(Nc1cccc(-c2cn3ccsc3n2)c1)c1ccccc1	27	-1	-3	49*
CCn1c(SCC(=O)Nc2ccc(N(C)C)cc2)nnc1-c1cccc(C)c1	13	8	-4	21
c1ccc2c(c1)[nH]c1nc(SCCN3CCOCC3)nnc12	33	-1	17	9
CCOC(=O)c1[nH]c(C)c(C(=O)Nc2ccc(C)c(F)c2)c1C	34	49*	-13	42
Cc1nnc(Sc2nc(Sc3nnc(C)s3)nc(N3CCN(C)CC3)n2)s1	-96	101*	39	-93
CC(=O)Nc1ccc(C(=O)OCCC(C)C)cc1	27	1	6	51*
O=C(OCc1nc2ccccc2s1)c1cccc(S(=O)(=O)N2CCOCC2)c1	28	-5	0	45
O=C(CSc1ncc(-c2ccc(F)cc2)[nH]1)N1CCCCC1	30	0	12	24
CC(C)CCNC(=O)CN(Cc1ccc2c(c1)OCO2)C(=O)Cn1nnc(-c2cccs2)n1	10	2	12	35
COC(=O)c1[nH]c2c(c1C)C(=O)CC(c1ccccc1)C2 (stereo unspecified)	-22	98*	44*	-32
CCn1c(SCC(=O)c2c[nH]c3ccccc23)nnc1-c1cccs1	22	58*	8	-3
CCOC(=O)c1ccc(NC(=O)N(CC)CC)cc1	63*	nt	-23	43
SMILES	SF1 activator	Jurkat tox 60K	HEK293 NFkB inh	RORA act
O=C(CCc1ccc(S(=O)(=O)N2CCOCC2)cc1)OCc1nc2ccccc2s1	59*	-4	-16	10
O=C(c1ccco1)n1c(=S)nc2ccccn21	32	3	-26	77*
Cc1c(C(=O)NCC2CCCO2)oc2ccc3c(c12)C(=O)CC(C)(C)O3 (stereo unspecified)	62*	4	-44	11
COc1ccccc1C(=O)N1CCN(c2cccc(C(F)(F)F)c2)CC1	23	82*	12	2
CC/C(=C\C(=O)c1cccnc1)Nc1ccc(C)c(C)c1	5	4	9	10
COCCNC(=O)c1noc2c1CCc1cc(OC)ccc1-2	72*	-2	-17	36
COc1ccc(N(CC(=O)Nc2cc(Cl)ccc2OC)S(=O)(=O)c2c(C)noc2C)cc1	17	88*	11	34
CCOC(=O)C(CC)Sc1nc(-c2ccc(OC)cc2)nc2c1c(=O)n(C)c(=O)n2C (stereo unspecified)	-6	2	11	-8
O=C(Nc1nccs1)c1ccc(S(=O)(=O)NCC2CCCCC2)cc1	-4	37*	21	-17
O=C(c1ccc(Cl)s1)N1CCc2ccccc21	62*	3	-6	47
CCOC(=O)c1sc(N)c(C#N)c1COC(=O)CNC(=O)c1ccccc1	-1	9	3	3
O=C(CSc1nnnn1-c1ccc(Cl)cc1)N1CCc2ccccc2C1	7	-7	10	2
CCCC(=O)N=C1SC2CS(=O)(=O)CC2N1c1ccc(C(C)=O)cc1 (stereo unspecified)	-7	4	-7	17
Cc1occc1-c1nnc(SCC(=O)c2cc3ccccc3oc2=O)o1	2	9	13	-12
CN(C)S(=O)(=O)c1ccc(C(=O)NCc2ccccc2)cc1	-3	-5	18	12
Cc1ccc(NC(=O)C2CCCN(c3ncccn3)C2)cc1F (stereo unspecified)	67*	8	-8	46
COc1ccc(OCCCSc2ncccn2)cc1	41	4	-14	63*
CCCCOC(=O)Nc1nc2ccc(OC)cc2s1	23	1	2	52*
CCOCCCn1c(=S)[nH]c2cc3c(cc2c1=O)OCO3	6	nt	1	21
C=C(C)COc1ccc(-c2[nH]ncc2-c2ccc(OC)c(OC)c2)c(O)c1	21	65*	58*	12
N#Cc1nc(N2CCCCC2)nc(N2CCOCC2)n1	-3	42*	-1	21
Cc1ccc(/C=N/c2sc3c(c2C#N)CCCCC3)o1	54*	0	-17	12
COc1cc2ccccc2cc1C(=O)Nc1cccnc1	50*	-1	-20	77*
Cn1cnnc1SCC(=O)c1c[nH]c2ccccc12	30	1	-10	18
CSc1ccccc1NC(=O)C1CCCO1 (stereo unspecified)	-4	-7	8	13
SMILES	SF1 activator	Jurkat tox 60K	HEK293 NFkB inh	RORA act
CCCOCCOC(=O)c1[nH]c2c(c1C)C(=O)CC(c1cc(OC)ccc1OC)C2 (stereo unspecified)	-31	22	12	-4
CC(=O)c1c(C)nn(C(=O)c2cccs2)c1C	-5	3	7	-9
COC(=O)c1ccccc1NC(=O)N1CCN(C(=O)c2ccco2)CC1	11	-2	6	-7
COC(=O)/C=C/S(=O)(=O)c1ccc(NC(C)=O)cc1	-7	71*	2	2
CCN(CCCNC(=O)CN(C)S(=O)(=O)c1cccc2nsnc12)c1ccccc1	-10	0	19	7
O=C(Nc1nncs1)C1COc2ccccc2O1 (stereo unspecified)	9	0	7	-12
O=C(Nc1ccccc1C(F)(F)F)c1cc(-c2ccccc2O)on1	27	89*	-18	27
CCOc1cc(N2CCOCC2)c(OCC)cc1NS(=O)(=O)c1ccc(Cl)s1	19	69*	12	79*
COc1cc(C2CC(=O)c3c([nH]c(C(=O)OCCOC(C)C)c3C)C2)cc(OC)c1OC (stereo unspecified)	-34	43*	33	-25
CCOC(=O)c1csc(NC(=O)c2ccccc2)n1	63*	4	-29	79*
COc1ccc(C2C(C(=O)NCC3CCCO3)c3cc(OC)c(OC)cc3C(=O)N2C)cc1OC (stereo unspecified)	-9	nt	17	-11
